How the values were obtained:
Type in all cases: functional
[1] = Cytotoxicity against human CNS cancer cells after 48 hrs; settings: Cancer cell lines
Method in brief: (§1)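 NCI 60-cell panel subpanel lines; compounds first screened at a single 10−5 M, then those passing threshold tested in five-concentration assay over 10−9 to 10−4 M (some to 10−3 M), 48 h exposure. Growth relative to untreated control measured as cell protein; GI50, TGI and LC50 derived; some values are means of two experiments.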

[2] = Cytotoxicity against human renal cancer cells after 48 hrs; settings: Cancer cell lines; method in brief: as §1
[3] = Cytotoxicity against human COLON cells after 48 hrs; method in brief: as §1
[4] = Cytotoxicity against human leukemia cells after 48 hrs; settings: Leukemia cell
Method in brief: (§2)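 NCI 60-cell panel (subpanels include leukemia and prostate). […] Percent growth relative to untreated control; some repeats averaged over two experiments.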

[5] = Cytotoxicity against human melanoma cells after 48 hrs; settings: Melanoma cell; method in brief: as §1
NSCLC = experiment: Cytotoxicity against human NSCLC cells after 48 hrs; method in brief: as §1
[6] = Cytotoxicity against human prostate cancer cells after 48 hrs; settings: Cancer cell lines; method in brief: as §2
[7] = Cytotoxicity against human breast cancer cells after 48 hrs; settings: Cancer cell lines; method in brief: as §1
[8] = Cytotoxicity against human ovarian cancer cells after 48 hrs; settings: Cancer cell lines; method in brief: as §1

| SMILES | GI50 [1] [µM] | TGI [1] [µM] | GI50 [2] [µM] | TGI [2] [µM] | GI50 [3] [µM] | TGI [3] [µM] | GI50 [4] [µM] | TGI [4] [µM] | GI50 [5] [µM] | TGI [5] [µM] | GI50 (NSCLC) [µM] | TGI (NSCLC) [µM] | GI50 [6] [µM] | GI50 [7] [µM] | TGI [7] [µM] | GI50 [8] [µM] | TGI [8] [µM] | also measured |
| --- | --- | --- | --- | --- | --- | --- | --- | --- | --- | --- | --- | --- | --- | --- | --- | --- | --- | --- |
| O=C1Nc2ccccc2/C1=C\c1c(-c2ccccn2)nc2sccn12 | 0.81 | 20.9 | 2.34 | 95.5 | 0.49 | 52.5 | 0.35 | 14.8 | 2.45 | 91.2 | 1.58 | 70.8 | 1.02 | 0.59 | 36.3 | 2.88 | 37.1 | LC50 [1]: 89.1 µM; LC50 (concentration killing 50% of starting cells) [8]: 91.2 µM |
| COc1nc2sccn2c1/C=C1/C(=O)Nc2cccc(Cl)c21 | 6.31 | 32.4 | 7.08 | 49 | 3.72 | 91.2 | 2.19 | 64.6 | 4.9 | 60.3 | 7.08 | 70.8 | 13.2 | 3.24 | 50.1 | 4.68 | 43.6 | LC50 [1]: 87.1 µM; CC50 ([2]; read-out: LC50 (the source's name)): 89.1 µM; LC50 [7]: 93.3 µM; LC50 (concentration killing 50% of starting cells) [8]: 97.7 µM |
| Cc1nn2c(/C=C3/C(=O)Nc4ccc(F)cc43)c(-c3ccc(Cl)cc3)nc2s1 | 20.4 | 79.4 | 26.3 | 72.4 | 38 |  | 25.1 |  | 66.1 |  | 60.3 |  |  | 36.3 | 95.5 | 21.9 |  |  |
| Cc1cn2c(/C=C3/C(=O)Nc4cc(Cl)ccc43)c(C)nc2s1 | 2.4 | 25.7 | 4.79 | 70.8 | 0.98 | 66.1 | 1.07 | 37.1 | 1.58 | 57.5 | 2.29 |  | 2.29 | 1.2 | 15.8 | 7.41 |  |  |
| COc1nc2sccn2c1C=C1C(=O)Nc2ccc(F)cc21 (mixture of isomers) | 6.46 | 42.7 | 6.76 | 47.9 | 3.16 | 61.7 | 3.39 |  | 6.03 | 47.9 | 6.03 | 66.1 | 12 | 2.88 | 51.3 | 5.62 | 44.7 | TGI [6]: 93.3 µM |
| Cc1nn2c(/C=C3/C(=O)Nc4ccc(F)cc43)c(C)nc2s1 | 20.9 | 87.1 | 26.9 |  | 4.17 |  | 2.34 |  | 26.9 |  | 19.5 |  |  | 6.31 | 57.5 | 33.9 |  |  |
| Cc1ccc(-c2nc3sc(C)cn3c2/C=C2/C(=O)Nc3cc(C)c(O)cc32)cc1 | 11.8 | 91.2 | 18.2 |  | 60.3 |  | 52.5 |  | 33.9 |  | 18.6 | 72.4 | 21.4 | 12.6 | 63.1 | 10.5 | 63.1 |  |
| Cc1ccc(-c2nc3sc(C)cn3c2/C=C2/C(=O)N(C)c3ccccc32)cc1 | 19.1 | 75.9 | 15.1 | 85.1 | 20.4 |  | 7.08 | 63.1 | 17.4 | 87.1 | 24 | 89.1 | 6.46 | 13.5 | 75.9 | 32.4 | 89.1 |  |
| COc1ccc2c(c1)/C(=C\c1c(-c3ccc(Cl)cc3)nc3sc(C)nn13)C(=O)N2 | 69.2 |  | 81.3 |  |  |  |  |  |  |  |  |  |  | 95.5 |  |  |  |  |

Source: ChEMBL document CHEMBL2062525, “Substituted 3-(5-imidazo[2,1-b]thiazolylmethylene)-2-indolinones and analogues: synthesis, cytotoxic activity, and study of the mechanism of action” (J Med Chem, 2012)
